# Tests used:
# Digitaria sanguinalis [1] = assay: Herbicidal activity against Digitaria sanguinalis (hairy crabgrass) assessed as growth inhibition at 150 g/ha postemergence treatment measured after 15 days by Greenhouse test; type: functional; conditions: post-emergence, 360 h, read-out: GI
# Outline: (§1)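 Test compounds were made up as 100 g/L emulsifiable concentrates (DMF solvent, Tween-80 emulsifier) and diluted with water. About 20 seeds were sown 1–3 cm deep in clay soil (pH 6.5, 1.6% organic matter) in 9.5 cm pots, kept at 15–30 °C and 50% RH. Postemergence spray was applied to dicots at the 2-leaf stage and monocots at the 1-leaf stage. Controls were untreated and solvent-treated. Injury was scored visually at 15 days, with three replicates.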
# Brassica juncea [2] = assay: Herbicidal activity against Brassica juncea assessed as growth inhibition at 150 g/ha postemergence treatment measured after 15 days by Greenhouse test; type: functional; conditions: post-emergence, 360 h, read-out: GI; outline: as §1
# [3] = biological target: T1, Protoporphyrinogen oxidase (Homo sapiens) (UniProt P50336); assay: Inhibition of Homo sapiens (human) recombinant protoporphyrinogen oxidase by fluorescence detection
# T1 sequence (whole entry): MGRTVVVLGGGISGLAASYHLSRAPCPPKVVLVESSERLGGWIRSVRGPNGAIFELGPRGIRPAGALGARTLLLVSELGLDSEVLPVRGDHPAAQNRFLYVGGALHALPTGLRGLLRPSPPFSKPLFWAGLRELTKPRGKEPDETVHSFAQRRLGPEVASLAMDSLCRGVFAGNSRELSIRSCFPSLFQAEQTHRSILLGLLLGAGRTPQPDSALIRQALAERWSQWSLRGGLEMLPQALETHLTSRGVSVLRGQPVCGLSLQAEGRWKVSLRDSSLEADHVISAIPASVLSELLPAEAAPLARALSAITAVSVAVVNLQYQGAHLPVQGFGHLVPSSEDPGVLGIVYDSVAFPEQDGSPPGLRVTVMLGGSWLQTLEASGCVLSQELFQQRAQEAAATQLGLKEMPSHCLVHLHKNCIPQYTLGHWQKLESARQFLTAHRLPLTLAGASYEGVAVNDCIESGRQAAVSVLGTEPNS
# Setaria faberi [4] = assay: Herbicidal activity against Setaria faberi (Giant Foxtail) assessed as growth inhibition at 150 g/ha postemergence treatment measured after 15 days by Greenhouse test; type: functional; conditions: post-emergence, 360 h, read-out: GI; outline: as §1
# Digitaria sanguinalis [5] = assay: Herbicidal activity against Digitaria sanguinalis (hairy crabgrass) assessed as growth inhibition at 37.5 g/ha postemergence treatment measured after 15 days by Greenhouse test; type: functional; conditions: post-emergence, 360 h, read-out: GI
# Outline: (§2)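 Postemergence greenhouse pot test. About 20 seeds per pot, sown 1-3 cm deep in clay soil (pH 6.5, 1.6% organic matter). Plants grown at 15-30 °C and 50% relative humidity. Compounds were made up as 100 g/L emulsifiable concentrates in DMF with Tween-80, then diluted in water. Dicots were sprayed at the 2-leaf stage and monocots at the 1-leaf stage. Controls were untreated and solvent-treated. Injury was scored visually after 15 days, three replicates per treatment.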
# Setaria faberi [6] = assay: Herbicidal activity against Setaria faberi (Giant Foxtail) assessed as growth inhibition at 37.5 g/ha postemergence treatment measured after 15 days by Greenhouse test; type: functional; conditions: post-emergence, 360 h, read-out: GI; outline: as §2
# Abutilon theophrasti [7] = assay: Herbicidal activity against Abutilon theophrasti (velvetleaf) assessed as growth inhibition at 37.5 g/ha postemergence treatment measured after 15 days by Greenhouse test; type: functional; conditions: post-emergence, 360 h, read-out: GI; outline: as §2
# Abutilon theophrasti [8] = assay: Herbicidal activity against Abutilon theophrasti (velvetleaf) assessed as growth inhibition at 75 g/ha postemergence treatment measured after 15 days by Greenhouse test; type: functional; conditions: post-emergence, 360 h, read-out: GI; outline: as §2
# Echinochloa crus-galli [9] = assay: Herbicidal activity against Echinochloa crus-galli (barnyard grass) assessed as growth inhibition at 37.5 g/ha postemergence treatment measured after 15 days by Greenhouse test; type: functional; conditions: post-emergence, 360 h, read-out: GI; outline: as §2
# Setaria faberi [10] = assay: Herbicidal activity against Setaria faberi (Giant Foxtail) assessed as growth inhibition at 75 g/ha postemergence treatment measured after 15 days by Greenhouse test; type: functional; conditions: post-emergence, 360 h, read-out: GI; outline: as §2
# Echinochloa crus-galli [11] = assay: Herbicidal activity against Echinochloa crus-galli (barnyard grass) assessed as growth inhibition at 75 g/ha postemergence treatment measured after 15 days by Greenhouse test; type: functional; conditions: post-emergence, 360 h, read-out: GI; outline: as §2
# Eclipta prostrata [12] = assay: Herbicidal activity against Eclipta prostrata assessed as growth inhibition at 37.5 g/ha postemergence treatment measured after 15 days by Greenhouse test; type: functional; conditions: post-emergence, 360 h, read-out: GI; outline: as §2
# Brassica juncea [13] = assay: Herbicidal activity against Brassica juncea assessed as growth inhibition at 75 g/ha postemergence treatment measured after 15 days by Greenhouse test; type: functional; conditions: post-emergence, 360 h, read-out: GI; outline: as §2
# Abutilon theophrasti [14] = assay: Herbicidal activity against Abutilon theophrasti (velvetleaf) assessed as growth inhibition at 150 g/ha postemergence treatment measured after 15 days by Greenhouse test; type: functional; conditions: post-emergence, 360 h, read-out: GI; outline: as §1
# Echinochloa crus-galli [15] = assay: Herbicidal activity against Echinochloa crus-galli (barnyard grass) assessed as growth inhibition at 150 g/ha postemergence treatment measured after 15 days by Greenhouse test; type: functional; conditions: post-emergence, 360 h, read-out: GI; outline: as §1
# Amaranthus retroflexus [16] = assay: Herbicidal activity against Amaranthus retroflexus assessed as growth inhibition at 75 g/ha postemergence treatment measured after 15 days by Greenhouse test; type: functional; conditions: post-emergence, 360 h, read-out: GI; outline: as §2
# Brassica juncea [17] = assay: Herbicidal activity against Brassica juncea assessed as growth inhibition at 37.5 g/ha postemergence treatment measured after 15 days by Greenhouse test; type: functional; conditions: post-emergence, 360 h, read-out: GI; outline: as §2
# Eclipta prostrata [18] = assay: Herbicidal activity against Eclipta prostrata assessed as growth inhibition at 75 g/ha postemergence treatment measured after 15 days by Greenhouse test; type: functional; conditions: post-emergence, 360 h, read-out: GI; outline: as §2
# Digitaria sanguinalis [19] = assay: Herbicidal activity against Digitaria sanguinalis (hairy crabgrass) assessed as growth inhibition at 75 g/ha postemergence treatment measured after 15 days by Greenhouse test; type: functional; conditions: post-emergence, 360 h, read-out: GI; outline: as §2
# Amaranthus retroflexus [20] = assay: Herbicidal activity against Amaranthus retroflexus assessed as growth inhibition at 37.5 g/ha postemergence treatment measured after 15 days by Greenhouse test; type: functional; conditions: post-emergence, 360 h, read-out: GI; outline: as §2
# Eclipta prostrata [21] = assay: Herbicidal activity against Eclipta prostrata assessed as growth inhibition at 150 g/ha postemergence treatment measured after 15 days by Greenhouse test; type: functional; conditions: post-emergence, 360 h, read-out: GI; outline: as §1
# Amaranthus retroflexus [22] = assay: Herbicidal activity against Amaranthus retroflexus assessed as growth inhibition at 150 g/ha postemergence treatment measured after 15 days by Greenhouse test; type: functional; conditions: post-emergence, 360 h, read-out: GI; outline: as §1
SMILES,inhibition of growth at 150 g/ha (Digitaria sanguinalis [1]) [%],inhibition of growth at 150 g/ha (Brassica juncea [2]) [%],Ki [3] [µM],inhibition of growth at 150 g/ha (Setaria faberi [4]) [%],inhibition of growth at 37.5 g/ha (Digitaria sanguinalis [5]) [%],inhibition of growth at 37.5 g/ha (Setaria faberi [6]) [%],inhibition of growth at 37.5 g/ha (Abutilon theophrasti [7]) [%],inhibition of growth at 75 g/ha (Abutilon theophrasti [8]) [%],inhibition of growth at 37.5 g/ha (Echinochloa crus-galli [9]) [%],inhibition of growth at 75 g/ha (Setaria faberi [10]) [%],inhibition of growth at 75 g/ha (Echinochloa crus-galli [11]) [%],inhibition of growth at 37.5 g/ha (Eclipta prostrata [12]) [%],inhibition of growth at 75 g/ha (Brassica juncea [13]) [%],inhibition of growth at 150 g/ha (Echinochloa crus-galli [15]) [%],inhibition of growth at 75 g/ha (Amaranthus retroflexus [16]) [%],inhibition of growth at 37.5 g/ha (Brassica juncea [17]) [%],inhibition of growth at 75 g/ha (Eclipta prostrata [18]) [%],inhibition of growth at 75 g/ha (Digitaria sanguinalis [19]) [%],inhibition of growth at 37.5 g/ha (Amaranthus retroflexus [20]) [%],inhibition of growth at 150 g/ha (Eclipta prostrata [21]) [%],further results
Cc1nn(-c2cc(NS(C)(=O)=O)c(Cl)cc2Cl)c(=O)n1C(F)F [SULFENTRAZONE],60,80,0.72,< 50,50,< 50,80,80,50,< 50,50,80,80,60,80,60,80,50,80,80,inhibition of growth at 150 g/ha (Abutilon theophrasti [14]): 80%; inhibition of growth at 150 g/ha (Amaranthus retroflexus [22]): 80%
COC(=O)CSc1nc2cc(N3C(=O)C4=C(CCCC4)C3=O)c(F)cc2s1,60,80,1.22,60,< 50,< 50,80,80,< 50,< 50,50,80,50,60,80,50,80,50,80,80,inhibition of growth at 150 g/ha (Amaranthus retroflexus [22]): 80%

# Reference: ChEMBL document CHEMBL3045880, “Design and syntheses of novel N-(benzothiazol-5-yl)-4,5,6,7-tetrahydro-1H-isoindole-1,3(2H)-dione and N-(benzothiazol-5-yl)isoindoline-1,3-dione as potent protoporphyrinogen oxidase inhibitors” (J Agric Food Chem, 2011)
